Data taken from ChEMBL document CHEMBL5303300, “EUbOPEN Chemogenomics Library - Multiplex” (2023).
“And” between values parts separate entries of the source, which are not always exact repeats. Equal entries are not always repeated.

Assays:
[1] = system: Fibroblast; assay: Multiplex assay against human fibroblast; assay type: toxicity, cell-based; settings: number of replicates 2
Procedure, shortened: (§1)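 Imaging took place on a CQ1 microscope at 37°C and 5% CO2 once compound had been added to live cells stained at seeding with Hoechst33342, BioTracker Green Microtubule Cytoskeleton Dye, MitoTracker Red and Annexin V Alexa Fluor 680. CellPathfinder machine-learning gating classed cells as Hoechst high-intensity objects or normal cells, classed normal cells as having healthy, pyknosed or fragmented nuclei, and classed pyknosed cells as mitotic or apoptotic. Tubulin, mitochondrial-mass and membrane-permeability phenotypes are per cents of the healthy-nucleus cells.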

[2] = system: HEK-293T; assay: Multiplex assay against HEK293T; assay type: toxicity, cell-based; settings: human, number of replicates 2; procedure, shortened: as §1
[3] = 12 h, 1 µM, compound concentration 1 uM
[4] = 12 h, 10 µM, compound concentration 10 uM
[5] = 24 h, 1 µM, compound concentration 1 uM
[6] = 24 h, 10 µM, compound concentration 10 uM
[7] = 48 h, 1 µM, compound concentration 1 uM
[8] = 48 h, 10 µM, compound concentration 10 uM

## CN(C)C/C=C/C(=O)Nc1ccc(C(=O)N2CCCC(Nc3ncc(Cl)c(-c4c[nH]c5ccccc45)n3)C2)cc1 (configuration not stated)
[1]; [3]
  Population Apoptotic (%): 40% and 56%
  Population Fragmented Nuclei (%): 10% and 12%
  Population Healthy Nuclei (%): 68% and 67%
  Population Hoechst High Intensity Objects (%): 0%
  Population Membrane Permeable-Phenotype (%): 3% and 5%
  Population Mitochondria Different-Phenotype (%): 0% and 2%
  Population Mitotic Cells (%): 59% and 43%
  Population Normal (%): 99% and 100%
  Population Pyknosed Nuclei (%): 21% and 20%
  Population Tubulin-Different-Phenotype (%): 11% and 13%
  Total Cell Count: 174 and 157
[1]; [4]
  Population Apoptotic (%): 63% and 53%
  Population Fragmented Nuclei (%): 10% and 20%
  Population Healthy Nuclei (%): 42% and 50%
  Population Hoechst High Intensity Objects (%): 0%
  Population Membrane Permeable-Phenotype (%): 0% and 9%
  Population Mitochondria Different-Phenotype (%): 21% and 24%
  Population Mitotic Cells (%): 36% and 46%
  Population Normal (%): 99%
  Population Pyknosed Nuclei (%): 46% and 29%
  Population Tubulin-Different-Phenotype (%): 78% and 70%
  Total Cell Count: 131 and 175
[1]; [5]
  Population Apoptotic (%): 76% and 71%
  Population Fragmented Nuclei (%): 17% and 12%
  Population Healthy Nuclei (%): 49% and 56%
  Population Hoechst High Intensity Objects (%): 0%
  Population Membrane Permeable-Phenotype (%): 10% and 8%
  Population Mitochondria Different-Phenotype (%): 2% and 1%
  Population Mitotic Cells (%): 23% and 28%
  Population Normal (%): 100%
  Population Pyknosed Nuclei (%): 33% and 31%
  Population Tubulin-Different-Phenotype (%): 18% and 19%
  Total Cell Count: 151 and 166
[1]; [6]
  Population Apoptotic (%): 78% and 64%
  Population Fragmented Nuclei (%): 8% and 14%
  Population Healthy Nuclei (%): 30% and 41%
  Population Hoechst High Intensity Objects (%): 1%
  Population Membrane Permeable-Phenotype (%): 2% and 8%
  Population Mitochondria Different-Phenotype (%): 43% and 36%
  Population Mitotic Cells (%): 21% and 35%
  Population Normal (%): 98%
  Population Pyknosed Nuclei (%): 61% and 43%
  Population Tubulin-Different-Phenotype (%): 72% and 71%
  Total Cell Count: 125 and 173
[1]; [7]
  Population Apoptotic (%): 79% and 85%
  Population Fragmented Nuclei (%): 11% and 14%
  Population Healthy Nuclei (%): 47% and 50%
  Population Hoechst High Intensity Objects (%): 0%
  Population Membrane Permeable-Phenotype (%): 19% and 17%
  Population Mitochondria Different-Phenotype (%): 1% and 5%
  Population Mitotic Cells (%): 20% and 14%
  Population Normal (%): 100% and 99%
  Population Pyknosed Nuclei (%): 41% and 35%
  Population Tubulin-Different-Phenotype (%): 27% and 20%
  Total Cell Count: 161 and 139
[1]; [8]
  Population Apoptotic (%): 92% and 87%
  Population Fragmented Nuclei (%): 11% and 14%
  Population Healthy Nuclei (%): 15% and 21%
  Population Hoechst High Intensity Objects (%): 0%
  Population Mitochondria Different-Phenotype (%): 22% and 28%
  Population Mitotic Cells (%): 7% and 12%
  Population Normal (%): 99%
  Population Pyknosed Nuclei (%): 73% and 63%
  Population Tubulin-Different-Phenotype (%): 83% and 74%
  Total Cell Count: 117 and 161
[2]; [3]
  Population Apoptotic (%): 55% and 71%
  Population Fragmented Nuclei (%): 6% and 2%
  Population Healthy Nuclei (%): 72% and 69%
  Population Hoechst High Intensity Objects (%): 14% and 16%
  Population Membrane Permeable-Phenotype (%): 3% and 1%
  Population Mitochondria Different-Phenotype (%): 63% and 58%
  Population Mitotic Cells (%): 44% and 28%
  Population Normal (%): 85% and 83%
  Population Pyknosed Nuclei (%): 20% and 28%
  Population Tubulin-Different-Phenotype (%): 83% and 79%
  Total Cell Count: 354 and 300
[2]; [4]
  Population Apoptotic (%): 69% and 84%
  Population Fragmented Nuclei (%): 5% and 11%
  Population Healthy Nuclei (%): 67% and 68%
  Population Hoechst High Intensity Objects (%): 29% and 21%
  Population Membrane Permeable-Phenotype (%): 5% and 2%
  Population Mitochondria Different-Phenotype (%): 63% and 70%
  Population Mitotic Cells (%): 30% and 15%
  Population Normal (%): 70% and 78%
  Population Pyknosed Nuclei (%): 26% and 20%
  Population Tubulin-Different-Phenotype (%): 88% and 85%
  Total Cell Count: 280 and 375
[2]; [5]
  Population Apoptotic (%): 73% and 75%
  Population Fragmented Nuclei (%): 6% and 5%
  Population Healthy Nuclei (%): 75% and 74%
  Population Hoechst High Intensity Objects (%): 17% and 19%
  Population Membrane Permeable-Phenotype (%): 2% and 0%
